The list is not random: actives were taken first. Their share in the collection is about 1.6%.
SR-BI HDL uptake: inhibitors of mouse SR-BI mediated HDL lipid uptake | ldlA[mSR-BI] CHO cells, DiI-HDL uptake fluorescence, 3 h | inhibition, % at 12.5 µM | 0.96% of 320,000 active;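 active = mean replicate inhibition of at least 70% and a set share of replicates each scoring 70 or more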;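 also: 0% = median of neutral control wells and 100% = median of positive control wells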
Target sequence (Q61009 whole entry, looked up): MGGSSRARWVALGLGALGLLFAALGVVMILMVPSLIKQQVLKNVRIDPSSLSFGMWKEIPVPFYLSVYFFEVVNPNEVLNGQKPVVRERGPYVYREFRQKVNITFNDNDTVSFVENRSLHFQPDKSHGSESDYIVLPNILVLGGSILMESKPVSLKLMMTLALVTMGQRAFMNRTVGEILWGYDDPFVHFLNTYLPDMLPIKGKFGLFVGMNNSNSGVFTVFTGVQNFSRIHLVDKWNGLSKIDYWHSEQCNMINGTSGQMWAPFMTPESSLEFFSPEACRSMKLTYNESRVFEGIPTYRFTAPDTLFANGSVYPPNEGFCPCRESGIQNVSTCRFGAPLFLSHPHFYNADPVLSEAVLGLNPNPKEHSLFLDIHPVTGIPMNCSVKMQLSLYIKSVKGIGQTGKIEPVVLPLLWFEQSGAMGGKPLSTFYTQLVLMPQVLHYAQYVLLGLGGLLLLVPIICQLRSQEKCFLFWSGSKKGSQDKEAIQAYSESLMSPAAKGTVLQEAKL
Bfl-1 A1 inh: inhibitors of the anti-apoptotic protein A1, read as caspase activation; caspase activation, % (test concentration not listed); AID 2462; 0.066% of 330,000 active; MEF A1-2A-BIM cells, Caspase-Glo 3/7 luminescence, 3 h; percent of clofoctol response, vehicle zero;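 active = over half of replicate activation scores above 10%, or exactly half above 10 with the replicate mean above 10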
SR-BI DiI-HDL act: enhances SR-BI lipid uptake from DiI-HDL; 0.096% of 320,000 active; activation, % at 12.5 µM; AID 504775; CHO ldlA[mSR-BI] cells, DiI-HDL uptake fluorescence, 3 h; 100 = double the neutral-control signal;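 active = mean replicate activation of at least 60% and every replicate at or above 60%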;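 also: 0% = median plate neutral-control signal and 100% = twice that signal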
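System: CHO ldlA[mSR-BI] cells / Medium: HEPES-buffered (25 mM, pH 7.4) F12 plus 0.5% BSA / Probe or stimulus: labelled HDL, 10 µg/mL / Doses: single compound concentration, delivered by pin transfer / Schedule: 3 h, 37 °C / Measured by: DiI fluorescence, bottom read / Measure: cell-associated DiI fluorescence as measure of HDL uptake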
Vif imaging: inhibitors of HIV Vif; HEK293T cells, Vif self-association by quenched fluorescence, imaging, 24 h; inhibition, % at 7.49 µM; 0.35% of 340,000 active; in the data active = inhibition above about 50%, passing the limit was not always enough
TAG inh: triacylglycerol accumulation inhibition | H9c2 cells, Nile Red lipid (TAG) fluorescence; cells loaded with 200 µM oleic acid | inhibition, % at 12.5 µM | 0.66% of 230,000 active | AID 651582;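 active = pattern-corrected inhibition of lipid staining of at least 50% with the nuclear-stain viability signal not falling by more than 50%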;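 also: 0% = DMSO wells and 100% = triacsin C control wells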
* hit, by the source's call.

Cc1ccc2[nH]c(C)c(/C=N/Nc3nc4ccccc4s3)c2c1 was read as SR-BI HDL uptake 122.3*, Bfl-1 A1 inh 0.1, SR-BI DiI-HDL act -122.3 and Vif imaging 3.7.
CCCOc1ccc(C(F)(F)F)cc1NC(=O)c1cc(C)on1 was read as SR-BI HDL uptake 72.4*, Bfl-1 A1 inh -0.5, SR-BI DiI-HDL act -72.4 and TAG inh -1.0.
Cc1ccc(-c2ccc(/C=C(\C#N)C(=O)Nc3cc(C)nn3-c3ccccc3)o2)cc1 was read as Bfl-1 A1 inh 32.6*.
O=C(NCc1ccccc1C(F)(F)F)c1cccc2c1C(=O)c1ccc(N3CCCCC3)cc1S2(=O)=O was read as SR-BI HDL uptake -7.4, Bfl-1 A1 inh -0.3, SR-BI DiI-HDL act 7.4, Vif imaging active and TAG inh -40.5.
For COc1ccccc1-c1cc(C(F)(F)F)nc(S(=O)(=O)CCCC(=O)NCc2ccc(F)cc2)n1 the results were SR-BI HDL uptake -2.8, Bfl-1 A1 inh 1.0, SR-BI DiI-HDL act 2.8, Vif imaging 23.9 and TAG inh 81.6.
For COc1cc(C(=O)Oc2ccccc2/C=N/NC(=O)c2ccc(Cl)cc2Cl)cc(OC)c1OC the results were SR-BI HDL uptake 82.4*, Bfl-1 A1 inh -1.3, SR-BI DiI-HDL act -82.4, Vif imaging -3.1 and TAG inh 8.7.
`COc1ccccc1-c1cc(C(=O)NC2CCN(C)CC2)c2ccc(Cl)c(C)c2n1` gave SR-BI HDL uptake -3.9, Bfl-1 A1 inh 0.6, SR-BI DiI-HDL act 3.9, Vif imaging 0.6 and TAG inh 102.6*.
For O=C(Nc1ccc(S(=O)(=O)Nc2ncccn2)cc1)C1CC(=O)N(c2ccc(Cl)cc2)C1 (configuration not stated) the results were Bfl-1 A1 inh 0.2 and Vif imaging 56.3*.
Screening CCOC(=O)C1(C)CCN1C(=O)c1csnn1 (configuration not stated) returned Vif imaging -0.7 and TAG inh 1.8.
Screening CCCC(=O)Nc1ccccc1NC(=O)c1ccc(OC)cc1 returned SR-BI HDL uptake -11.7, Bfl-1 A1 inh 0.3, SR-BI DiI-HDL act 11.7 and Vif imaging 0.0.
For Cc1ccc(S(=O)(=O)N2CCC(C(=O)NNC(=O)c3ccccc3O)CC2)cc1C the results were SR-BI HDL uptake 72.1*, Bfl-1 A1 inh 3.1, SR-BI DiI-HDL act -72.1, Vif imaging 1.0 and TAG inh 3.4.
COc1ccc(OC)c(NC(=O)Cc2csc(NC(=O)Nc3ccccc3OC)n2)c1 was read as SR-BI HDL uptake 76.3*, Bfl-1 A1 inh -0.7, SR-BI DiI-HDL act -76.3, Vif imaging 1.5 and TAG inh -0.6.
Screening N=c1c(C(=O)NCc2ccc3c(c2)OCO3)cc2c(=O)n3ccccc3nc2n1CC1CCCO1 (configuration not stated) returned SR-BI HDL uptake -3.3, Bfl-1 A1 inh 0.1, SR-BI DiI-HDL act 3.3 and Vif imaging 1.4.
For CCOc1cccc(C(=O)Nc2ccc(N3CCCC3)cc2)c1 the results were SR-BI HDL uptake 74.7*, Bfl-1 A1 inh 0.6, SR-BI DiI-HDL act -74.7, Vif imaging 0.0 and TAG inh 0.7.
For CC(C)(C)OC(=O)C[C@H]1C/C=C\C[C@@H](CC(=O)NCCO)C(=O)N[C@H](C(C)(C)C)COC1=O the results were SR-BI HDL uptake -19.0, SR-BI DiI-HDL act 19.0, Vif imaging 3.0 and TAG inh -1.6.
`Cc1ccc(S(=O)(=O)N2CCC(C(=O)NNC(=O)c3ccccc3O)CC2)cc1` gave SR-BI HDL uptake 81.5*, Bfl-1 A1 inh 1.9, SR-BI DiI-HDL act -81.5, Vif imaging -1.8 and TAG inh 0.4.
`O=C(NNC(=S)NC1CCCCC1)c1cccs1` gave SR-BI HDL uptake -5.5, Bfl-1 A1 inh 0.2, SR-BI DiI-HDL act 5.5 and Vif imaging 0.1.
Screening Cc1noc(C)c1NC(=O)Nc1ccc2c(c1)CC(=O)N([C@H](C)CO)C[C@@H](C)[C@H](CN(C)CC1CCCCC1)O2 returned SR-BI HDL uptake -17.3, Bfl-1 A1 inh 0.1, SR-BI DiI-HDL act 17.2, Vif imaging -2.3 and TAG inh 0.9.
For O=C(CSc1ccc2nnc(-c3ccccn3)n2n1)Nc1ccc(F)cc1F the results were SR-BI HDL uptake -11.2, Bfl-1 A1 inh 0.7, SR-BI DiI-HDL act 11.2, Vif imaging -6.2 and TAG inh -9.1.
`COc1cccc(CNC(=O)CCNS(=O)(=O)c2ccc(C)cc2)c1` gave SR-BI HDL uptake -23.6, Bfl-1 A1 inh -0.8, SR-BI DiI-HDL act 23.6, Vif imaging 4.7 and TAG inh -6.0.

Screening data from PubChem BioAssay.
